The record followed here is ChEMBL document CHEMBL2331149, “Towards dual antithrombotic compounds - balancing thrombin inhibitory and fibrinogen GPIIb/IIIa binding inhibitory activities of 2,3-dihydro-1,4-benzodioxine derivatives through regio- and stereoisomerism” (Eur J Med Chem, 2013).

Structures are written as SMILES.

One assay deals with Prothrombin (Homo sapiens, UniProt P00734). The assay is described as follows: Inhibition of thrombin (unknown origin) using S-2238 as substrate preincubated with enzyme for 15 mins prior to substrate addition measured every 10 s by amidolytic method. Summed up: (§1)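 Chromogenic amidolytic assay read at 405 nm, 25 °C, with final enzyme levels: thrombin 0.5 NIH E/mL with S-2238 at 20 and 40 µM; factor Xa 1 mBAEE E/mL with S-2222 at 100 and 200 µM; trypsin 0.5 nkat/mL with S-2222 at 50 and 100 µM. Inhibitor diluted from DMSO stock to 0.5–100 µM, three concentrations, triplicate. Ki by Cheng–Prusoff from initial rates, averaged over all combinations.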

Assay [1] is filed under the species Homo sapiens. The assay can be described thus: Selectivity ratio of Ki for trypsin (unknown origin) to Ki for thrombin (unknown origin).
Another assay addresses Coagulation factor X (Homo sapiens, UniProt P00742). The assay can be described thus: Inhibition of factor 10a (unknown origin) using S-2222 as substrate preincubated with enzyme for 15 mins prior to substrate addition measured every 10 s by amidolytic method. Summed up:
as §1

Assay [2] deals with Integrin alpha-IIb/beta-3 (Homo sapiens, UniProt P05106+P08514). The assay is described as follows: Inhibition of biotinylated fibrinogen binding to human GP 2b/3a after 2 hrs by solid-phase competitive displacement assay. It counts as protein-complex assay. In short, it runs like this: (§2)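 Solid-phase competition with isolated human receptor (GPIIb/IIIa or GPV/IIIa) adsorbed overnight at 4 °C in Tris/NaCl buffer with 1 mM Ca2+, Mg2+ and Mn2+, pH 7.4. Blocked with 1% BSA. Serially diluted compounds plus biotinylated human fibrinogen incubated 2 h at room temperature. Bound fibrinogen detected with peroxidase anti-biotin antibody and chemiluminescence. Duplicates, at least three runs; IC50 from sigmoid fit.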

The target in the next assay is Integrin alpha-V/beta-3 (Homo sapiens, UniProt P05106+P06756). The assay is described as follows: Inhibition of biotinylated fibrinogen binding to human alphavbeta3 integrin receptor after 2 hrs by solid-phase competitive displacement assay. In kind it is protein-complex assay. In short, it runs like this: as §2
A further assay has as its target Trypsin (Homo sapiens, UniProt P07477+P07478+P35030). The assay is described as follows: Inhibition of trypsin (unknown origin) using S-2222 as substrate preincubated with enzyme for 15 mins prior to substrate addition measured every 10 s by amidolytic method. It counts as protein assay. In short, it runs like this: as §1
The species entered for assay [3] is Homo sapiens. The assay is described as follows: Selectivity ratio of Ki for factor 10a (unknown origin) to Ki for thrombin (unknown origin).

What is called Ki is a measure of affinity in units of concentration, obtained from inhibition or displacement. A high value points to lower affinity. One may read the IC50 as the concentration needed to halve the response being measured. In the case of `CCOC(=O)C(=O)N(Cc1ccccc1)c1ccc2c(c1)OC[C@H](COc1ccc(C(=N)N)cc1)O2.O=C(O)C(F)(F)F`, the Ki at Prothrombin was determined as 0.436 µM; on Coagulation factor X it was 1.51 µM; at Trypsin, 0.283 µM. Further, the Ratio Ki in the assay listed under Homo sapiens [1] was 0.65; in the assay filed under Homo sapiens [3], 3.46. The IC50 (in assay [2]; at Integrin alpha-V/beta-3) was above 200 µM each time.
`CCOC(=O)C(=O)N(Cc1ccccc1)c1ccc2c(c1)OC[C@@H](COc1ccc(C(=N)N)cc1)O2.O=C(O)C(F)(F)F`: the Ki was 1.65 µM at Prothrombin, 2.15 µM on Coagulation factor X and 0.644 µM at Trypsin. Further, the Ratio Ki in the assay filed under Homo sapiens [1] was 0.39; in the assay filed under Homo sapiens [3], 1.3. The IC50 (in assay [2]; on Integrin alpha-V/beta-3) was above 200 µM throughout.
On to `CCOC(=O)C(=O)N(Cc1ccccc1)c1ccc2c(c1)O[C@@H](COc1ccc(C(=N)N)cc1)CO2.O=C(O)C(F)(F)F`, for which the Ki on Prothrombin came to 0.0778 µM; on Coagulation factor X, 2.7 µM; at Trypsin it was 0.21 µM. The Ratio Ki in the assay filed under Homo sapiens [1] worked out at 2.71; in the assay filed under Homo sapiens [3], 35.9. Besides, the IC50 (in assay [2]; at Integrin alpha-V/beta-3) was above 200 µM throughout.
`CCOC(=O)C(=O)N(Cc1ccccc1)c1ccc2c(c1)O[C@H](COc1ccc(C(=N)N)cc1)CO2.O=C(O)C(F)(F)F`: the Ki at Prothrombin was 0.675 µM; at Coagulation factor X, 0.637 µM; at Trypsin it was 0.894 µM. Further, the Ratio Ki in the assay filed under Homo sapiens [1] came out at 1.32; in the assay filed under Homo sapiens [3] it was 0.95. The IC50 (in assay [2]; on Integrin alpha-V/beta-3) was above 200 µM each time.
Consider `N=C(N)c1ccc(OC[C@@H]2COc3cc(N(Cc4ccccc4)C(=O)C(=O)O)ccc3O2)cc1`, for which the Ki was found to be 5.18 µM at Prothrombin, 5.19 µM on Coagulation factor X and 1.55 µM on Trypsin. In addition, the values for the Ratio Ki in the assay listed under Homo sapiens [1] and in the assay filed under Homo sapiens [3] were 0.3 and 1.3, respectively. Also, the IC50 in assay [2] is 1.21 µM; at Integrin alpha-V/beta-3, above 200 µM.
For `N=C(N)c1ccc(OC[C@@H]2COc3ccc(N(Cc4ccccc4)C(=O)C(=O)O)cc3O2)cc1`, the figures for the Ki on Prothrombin, on Coagulation factor X and on Trypsin were 2.69 µM, 1.27 µM and 1.37 µM, respectively. For the same compound, the Ratio Ki was determined as 0.51 in the assay filed under Homo sapiens [1] and 0.47 in the assay listed under Homo sapiens [3]. Besides, the figures for the IC50 (in assay [2]; on Integrin alpha-V/beta-3) were 17.6 µM and above 200 µM, respectively.
Turning to `N=C(N)c1ccc(OC[C@H]2COc3cc(N(Cc4ccccc4)C(=O)C(=O)O)ccc3O2)cc1`, the Ki is 1.67 µM at Prothrombin, 1.96 µM on Coagulation factor X and 0.463 µM on Trypsin. Besides, the Ratio Ki worked out at 0.28 in the assay filed under Homo sapiens [1] and 1.17 in the assay filed under Homo sapiens [3]. The IC50 in assay [2] was 0.665 µM; on Integrin alpha-V/beta-3, above 200 µM.
Consider `N=C(N)c1ccc(OC[C@H]2COc3ccc(N(Cc4ccccc4)C(=O)C(=O)O)cc3O2)cc1`, for which the Ki is 0.266 µM at Prothrombin, 5.08 µM at Coagulation factor X and 0.267 µM at Trypsin. Moreover, the Ratio Ki was 1 in the assay filed under Homo sapiens [1] and 19.1 in the assay listed under Homo sapiens [3]. The IC50 is 42.6 µM in assay [2] and above 200 µM at Integrin alpha-V/beta-3.
